Source: PubChem BioAssay
PAFAH2 inh = inhibitors of human PAFAH2; Q99487; 0.99% of 340,000 active; AID 492956; recombinant PAFAH2, FP-rhodamine activity probe, fluorescence polarization; inhibition, % at 3.39 µM;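 active = inhibition above the mean over all tested compounds plus 3 SD, cut at about 30% in these data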;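 also: inhibitors block probe labeling of enzyme so polarization drops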
ARFGAP1 inh = inhibitors of rat ARFGAP1. Q62848. inhibition, % at 16.5 µM. AID 651572. 0.26% of 360,000 active. Arfgap1-stimulated ARF1 GTP hydrolysis, GDP FP detection;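 active = inhibition above a per-plate limit, mean inhibition of low control wells plus 3 SD, cut at about 25% in these data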
Target sequence (Q62848 1-136 limits assumed): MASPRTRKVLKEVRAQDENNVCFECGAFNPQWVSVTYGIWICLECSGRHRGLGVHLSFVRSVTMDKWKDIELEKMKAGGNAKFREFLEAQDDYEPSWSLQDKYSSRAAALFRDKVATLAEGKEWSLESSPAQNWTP
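Material: truncated rat Arfgap1 GAP domain; Incubation: compound-enzyme preincubation 20 min, reaction 120 min, detection 60 min, 25 °C; Read-out: percent inhibition of Arfgap1-stimulated GTP hydrolysis; Technique: FP, GDP Alexa 633 tracer displaced from anti-GDP antibody, 620/688 nm; Controls: No-Arfgap1 wells (100%) versus DMSO full-reaction wells (0%); Replication: single well per compound.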
PAFAH1B2 inh = inhibitors of human PAFAH1B2. recombinant PAFAH1B2, FP-rhodamine activity probe, fluorescence polarization. inhibition, % at 3.39 µM. 1.2% of 340,000 active;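 active = inhibition above the mean of all tested compounds plus 3 SD, cut at about 24% in these data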
Target sequence (P68402 whole entry, looked up): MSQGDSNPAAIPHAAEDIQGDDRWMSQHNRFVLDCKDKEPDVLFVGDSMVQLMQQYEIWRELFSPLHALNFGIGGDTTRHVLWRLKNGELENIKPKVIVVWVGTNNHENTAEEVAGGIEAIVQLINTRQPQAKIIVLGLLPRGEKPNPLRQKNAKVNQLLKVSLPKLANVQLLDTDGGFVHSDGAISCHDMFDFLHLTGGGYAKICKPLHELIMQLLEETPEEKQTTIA
pPAFAH FP inh = inhibitors of human plasma PAF acetylhydrolase (pPAFAH). Q13093. AID 463082. inhibition, % at 3.39 µM. recombinant pPAFAH, FP-rhodamine probe fluorescence polarization. 1.5% of 330,000 active;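 active = inhibition above the mean inhibition across the screen plus 3 SD, cut at about 25% in these data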;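 also: inhibitors block binding of the rhodamine activity-based probe so polarization drops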
ASAP1 GAP inh = ASAP1 ArfGAP inhibition | inhibition, % at 16.5 µM | ASAP1-stimulated ARF1 GTP hydrolysis, GDP FP detection | Q9ULH1 | 0.19% of 360,000 active | AID 624377; in the data active = inhibition above about 25%
PAFAH1B3 inh = inhibitors of human PAFAH1B3; Q15102; recombinant PAFAH1B3, FP-rhodamine probe, fluorescence polarization; inhibition, % at 3.39 µM; 0.28% of 340,000 active; AID 492972;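 active = inhibition above the screen-wide average of all tested compounds plus 3 SD, cut at about 25% in these data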
Target sequence (Q15102 whole entry, looked up): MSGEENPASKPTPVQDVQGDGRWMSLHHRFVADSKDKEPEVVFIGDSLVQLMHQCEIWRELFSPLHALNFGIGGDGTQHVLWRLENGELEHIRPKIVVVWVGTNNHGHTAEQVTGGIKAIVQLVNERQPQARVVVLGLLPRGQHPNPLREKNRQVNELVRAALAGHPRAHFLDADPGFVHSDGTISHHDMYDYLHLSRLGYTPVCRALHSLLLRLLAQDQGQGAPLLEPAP
pPAFAH FP conf = pPAFAH (human) inhibition, confirmed | shares compounds with pPAFAH FP inh | inhibition, % at 3.39 µM | AID 463230 | recombinant pPAFAH, FP-Rh probe fluorescence polarization | 72% of 2,300 active;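 active = mean inhibition of the triplicate above the hit cutoff set for the earlier primary screen, cut at about 25% in these data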
A number is an active result. Sampled rows, rich in hits. Any-hit rate of the full collection: about 2.7%.

For C[C@H]1CN([C@@H](C)CO)C(=O)CCCn2cc(nn2)CO[C@@H]1CN(C)S(=O)(=O)c1cn(C)cn1 the results were ARFGAP1 inh inactive and ASAP1 GAP inh inactive.
CCOC(=O)C(C)/C(C)=N/NC(=O)c1cc2ccccc2cc1O (stereo not drawn) was read as PAFAH2 inh inactive, ARFGAP1 inh inactive, PAFAH1B2 inh inactive, pPAFAH FP inh 45.8, ASAP1 GAP inh inactive, PAFAH1B3 inh inactive and pPAFAH FP conf inactive.
COc1ccc(-n2c(SCC(N)=O)nnc2-c2ccc(NS(=O)(=O)c3ccc(C)cc3)cc2)cc1 was read as PAFAH2 inh inactive, ARFGAP1 inh inactive, PAFAH1B2 inh inactive, pPAFAH FP inh inactive, ASAP1 GAP inh inactive and PAFAH1B3 inh inactive.
C[C@@H]1COC(=O)[C@@H](Cc2ccc(F)cc2)C/C=C\C[C@@H](CC(=O)N[C@H](CO)Cc2ccccc2)C(=O)N1 was read as PAFAH2 inh inactive, ARFGAP1 inh inactive, PAFAH1B2 inh inactive, pPAFAH FP inh inactive, ASAP1 GAP inh inactive and PAFAH1B3 inh inactive.
`C/C(=N\NC(=O)c1ccccc1O)c1cccc(NC(=O)c2ccccc2)c1` gave PAFAH2 inh inactive, ARFGAP1 inh inactive, PAFAH1B2 inh inactive, pPAFAH FP inh inactive, ASAP1 GAP inh inactive and PAFAH1B3 inh inactive.
Screening Cc1cc(O)c(C=O)c2c1C(=O)Oc1c(CO)c(O)c3c(c1O2)C(O)OC3=O (stereo not drawn) returned PAFAH2 inh 48, PAFAH1B2 inh inactive, pPAFAH FP inh 89, PAFAH1B3 inh 33 and pPAFAH FP conf 27.
For COCCCNC(=O)CC1C[C@H](C(=O)N2CCOCC2)[C@@]2(C)c3[nH]c4ccc(OC)cc4c3CCN2C1=O (stereo partly drawn) the results were PAFAH2 inh inactive, ARFGAP1 inh inactive, PAFAH1B2 inh inactive, pPAFAH FP inh inactive, ASAP1 GAP inh inactive and PAFAH1B3 inh inactive.
`Cc1cc(C(=O)N/N=C2\CC(=O)CC(C)(C)C2)c(C)n1-c1ccc(F)cc1` gave PAFAH2 inh inactive, ARFGAP1 inh inactive, PAFAH1B2 inh inactive, pPAFAH FP inh 41, ASAP1 GAP inh inactive, PAFAH1B3 inh inactive and pPAFAH FP conf 64.
For COc1ccc(S(=O)(=O)/N=C2/NC(=O)/C(=C\c3ccco3)S2)cc1 the results were PAFAH2 inh inactive, ARFGAP1 inh inactive, PAFAH1B2 inh inactive, pPAFAH FP inh 35, ASAP1 GAP inh inactive, PAFAH1B3 inh inactive and pPAFAH FP conf inactive.
`CN(/N=C/c1ccc(O)cc1O)c1nc(-c2ccccc2)cc(-c2ccccc2)n1` gave PAFAH2 inh inactive, ARFGAP1 inh inactive, PAFAH1B2 inh inactive, pPAFAH FP inh 36.6, ASAP1 GAP inh inactive, PAFAH1B3 inh inactive and pPAFAH FP conf inactive.
`Cc1cc(Br)cn2c(Cc3ccccc3)c(-c3ccc(F)cc3)nc12` gave ARFGAP1 inh inactive and ASAP1 GAP inh inactive.
For CN(C(=O)c1cccnc1)c1nnc(-c2cccnc2)s1 the results were PAFAH2 inh inactive, ARFGAP1 inh inactive, PAFAH1B2 inh inactive, pPAFAH FP inh 42, ASAP1 GAP inh inactive, PAFAH1B3 inh inactive and pPAFAH FP conf inactive.
`Cc1cc(C)cc(OCC(=O)Nc2ccc(N3CCCC3)cc2)c1` gave PAFAH2 inh inactive, PAFAH1B2 inh inactive, pPAFAH FP inh 36, PAFAH1B3 inh inactive and pPAFAH FP conf 30.
C=CCCC(=O)N1C[C@H]2CON(C)[C@H]2C[C@H]1c1cccc(Oc2ccccc2)c1 was read as ARFGAP1 inh inactive and ASAP1 GAP inh inactive.
`O=C(COC(=O)c1ccc(O)cc1)Nc1ccc(N2CCCCC2)cc1` gave PAFAH2 inh 60, ARFGAP1 inh inactive, PAFAH1B2 inh inactive, pPAFAH FP inh 48, ASAP1 GAP inh inactive, PAFAH1B3 inh inactive and pPAFAH FP conf 34.
For C/C(=N\NC(=O)c1cc2ccccc2cc1O)c1ccc2c(c1)OCO2 the results were PAFAH2 inh inactive, ARFGAP1 inh inactive, PAFAH1B2 inh inactive, pPAFAH FP inh 54.7, ASAP1 GAP inh inactive, PAFAH1B3 inh inactive and pPAFAH FP conf inactive.
Cc1cc(OCc2nc(N)nc(N)c2-c2ccc(Cl)c(Cl)c2)ccc1[N+](=O)[O-] was read as PAFAH2 inh inactive, ARFGAP1 inh inactive, PAFAH1B2 inh inactive, ASAP1 GAP inh inactive and PAFAH1B3 inh inactive.
For Cc1[nH]nc2c1C(c1ccc(F)cc1)N(Cc1ccccc1)C2=O (stereo not drawn) the results were ARFGAP1 inh inactive and ASAP1 GAP inh inactive.
For O=C(O)Cc1ccc(N=Nc2c(O)c(C(=O)O)cc3ccccc23)cc1 the results were PAFAH2 inh inactive, ARFGAP1 inh inactive, PAFAH1B2 inh inactive, pPAFAH FP inh 66.8, ASAP1 GAP inh inactive, PAFAH1B3 inh inactive and pPAFAH FP conf 33.6.
`COc1ccccc1CNC(=O)COC(=O)c1cc(C)oc1C` gave PAFAH2 inh inactive, ARFGAP1 inh inactive, PAFAH1B2 inh inactive, pPAFAH FP inh inactive, ASAP1 GAP inh inactive and PAFAH1B3 inh inactive.
For Cc1cccc2nc(-c3ccccc3)c(-c3ccc(CN4CCC5(CC4)CNc4ccccc45)cc3)nc12 the results were ARFGAP1 inh inactive and ASAP1 GAP inh inactive.
`COc1ccc(CCOC(=O)c2ccc(NC(=O)CC#N)cc2)cc1` gave PAFAH2 inh inactive, ARFGAP1 inh inactive, PAFAH1B2 inh inactive, pPAFAH FP inh 53, ASAP1 GAP inh inactive, PAFAH1B3 inh inactive and pPAFAH FP conf inactive.
CN(Cc1nc(-c2cnccn2)no1)Cc1cccc2ccccc12 was read as PAFAH2 inh inactive, ARFGAP1 inh inactive, PAFAH1B2 inh inactive, pPAFAH FP inh inactive, ASAP1 GAP inh inactive and PAFAH1B3 inh inactive.
`CC1(C(=O)NC2CCN(Cc3ccccc3)CC2)CCN1Cc1cc2ccccc2o1` (stereo not drawn) gave ARFGAP1 inh inactive and ASAP1 GAP inh inactive.
Screening CCN=c1scc(C)n1/N=C/c1cc(Br)c(O)c(Br)c1 returned PAFAH2 inh inactive, ARFGAP1 inh inactive, PAFAH1B2 inh inactive, pPAFAH FP inh 40.8, ASAP1 GAP inh inactive, PAFAH1B3 inh inactive and pPAFAH FP conf 25.0.
`COc1cc(/C=N/Nc2nc3ccccc3s2)cc([N+](=O)[O-])c1O` gave PAFAH2 inh inactive, ARFGAP1 inh inactive, PAFAH1B2 inh inactive, pPAFAH FP inh 42.5, ASAP1 GAP inh inactive, PAFAH1B3 inh inactive and pPAFAH FP conf 46.9.
COc1cccc(NC(=O)Nc2cc(C(=O)NCC3CCCO3)ccc2N2CC3CC(C2)c2cccc(=O)n2C3)c1 (stereo not drawn) was read as PAFAH2 inh inactive, ARFGAP1 inh inactive, PAFAH1B2 inh inactive, pPAFAH FP inh 62.4, ASAP1 GAP inh inactive, PAFAH1B3 inh inactive and pPAFAH FP conf 61.2.
For COc1ccc(C(=O)CC(=O)C(=O)Nc2ccc([N+](=O)[O-])cc2C)cc1 the results were PAFAH2 inh inactive, ARFGAP1 inh inactive, PAFAH1B2 inh inactive, pPAFAH FP inh 48, ASAP1 GAP inh inactive, PAFAH1B3 inh inactive and pPAFAH FP conf inactive.
